Assay results reported in ChEMBL document CHEMBL1140048, “NO-donors. Part 17: Synthesis and antimicrobial activity of novel ketoconazole-NO-donor hybrid compounds” (Bioorg Med Chem, 2008).
≈ marks a conversion by molar mass, not a printed value.

What was measured:
Aspergillus fumigatus [1] = experiment: Antifungal activity against Aspergillus fumigatus after 24 hrs by broth microdilution method; assay type: functional
Summary of the method: (§1)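 Broth microdilution per NCCLS in RPMI 1640 (L-glutamine, MOPS, no bicarbonate). An 8 mM stock in DMSO/methanol 1:10 is serially diluted twofold; NONOate salts go through 0.1 M NaOH, with only the last step in medium. Inoculum is 6×10^3 CFU/mL final. A. fumigatus and A. terreus are incubated 24 h at 37 °C; others at 30 °C. MIC is the lowest dilution without visible growth, read nephelometrically.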

Aspergillus niger [2] = experiment: Antifungal activity against Aspergillus niger after 24 hrs by broth microdilution method; assay type: functional; summary of the method: as §1
Candida albicans [3] = experiment: Antifungal activity against Candida albicans after 24 hrs by broth microdilution method; assay type: functional; summary of the method: as §1
Nakaseomyces glabratus [4] = experiment: Antifungal activity against Candida glabrata after 24 hrs by broth microdilution method; assay type: functional; summary of the method: as §1
Penicillium chrysogenum [5] = experiment: Antifungal activity against Penicillium notatum after 24 hrs by broth microdilution method; assay type: functional; summary of the method: as §1
Aspergillus terreus [6] = experiment: Antifungal activity against Aspergillus terreus after 24 hrs by broth microdilution method; assay type: functional; summary of the method: as §1
[7] = tested on: Sporobolomyces salmonicolor; experiment: Antifungal activity against Sporobolomyces salmonicolor after 24 hrs by broth microdilution method; assay type: functional; summary of the method: as §1
Fusarium oxysporum [8] = experiment: Antifungal activity against Fusarium oxysporum after 24 hrs by agar diffusion method
Aspergillus terreus [9] = experiment: Ratio of MIC for drug to ketoconazole against Aspergillus terreus; assay type: functional
Summary of the method: (§2)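 FIC is calculated as the MIC of the test compound divided by the MIC of ketoconazole. Both MICs come from 24 h NCCLS broth microdilution in RPMI 1640/MOPS, starting from an 8 mM stock in twofold dilutions, at 6×10^3 CFU/mL. Incubation is at 37 °C for A. fumigatus and A. terreus and at 30 °C for the other strains.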

Aspergillus fumigatus [10] = experiment: Ratio of MIC for drug to ketoconazole against Aspergillus fumigatus; assay type: functional; summary of the method: as §2
Aspergillus niger [11] = experiment: Ratio of MIC for drug to ketoconazole against Aspergillus niger; assay type: functional; summary of the method: as §2
Fusarium oxysporum [12] = experiment: Ratio of MIC for drug to ketoconazole against Fusarium oxysporum; assay type: functional
Candida albicans [13] = experiment: Ratio of MIC for drug to ketoconazole against Candida albicans; assay type: functional; summary of the method: as §2
Nakaseomyces glabratus [14] = experiment: Ratio of MIC for drug to ketoconazole against Candida glabrata; assay type: functional; summary of the method: as §2
[15] = tested on: Sporobolomyces salmonicolor; experiment: Ratio of MIC for drug to ketoconazole against Sporobolomyces salmonicolor; assay type: functional; summary of the method: as §2
Penicillium chrysogenum [16] = experiment: Ratio of MIC for drug to ketoconazole against Penicillium notatum; assay type: functional; summary of the method: as §2
Candida = experiment: Antifungal activity against Candida sp. by microdilution assay; assay type: functional
Summary of the method: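 Broth microdilution per NCCLS guidelines in RPMI 1640 (L-glutamine, MOPS, no bicarbonate). An 8 mM stock in DMSO/methanol (1:10) was serially diluted twofold in medium; NONOate sodium salts were diluted in 0.1 M NaOH, with only the final step in medium, used at once. Final inoculum 6×10^3 CFU/mL, 30 °C, 24 h. MIC read nephelometrically as the lowest dilution with no visible growth.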

Row | Compound | MIC (Aspergillus fumigatus [1]) [µM] | MIC (Aspergillus niger [2]) [µM] | MIC (Candida albicans [3]) [µM] | MIC (Nakaseomyces glabratus [4]) [µM] | MIC (Penicillium chrysogenum [5]) [µM] | MIC (Aspergillus terreus [6]) [µM] | MIC [7] [µM] | MIC (Fusarium oxysporum [8]) [µM] | Ratio (Aspergillus terreus [9]) | Ratio (Aspergillus fumigatus [10]) | Ratio (Aspergillus niger [11]) | Ratio (Fusarium oxysporum [12]) | Ratio (Candida albicans [13]) | Ratio (Nakaseomyces glabratus [14]) | Ratio [15] | Ratio (Penicillium chrysogenum [16]) | MIC (Candida) [µg/mL]
1 | CCO/N=[N+](\[O-])N1CCN(c2ccccc2)CC1 | > 2000 | > 2000 | > 2000 | > 2000 | > 2000 | > 2000 | > 2000 | > 2000 | – | – | – | – | – | – | – | – | –
2 | O=C(CO[N+](=O)[O-])N1CCN(c2ccc(OC[C@H]3CO[C@](Cn4ccnc4)(c4ccc(Cl)cc4Cl)O3)cc2)CC1 | 25 (≈ 14.8 µg/mL) | 12.5 (≈ 7.41 µg/mL) | 25 (≈ 14.8 µg/mL) | 1.56 (≈ 0.924 µg/mL) | 2.5 (≈ 1.48 µg/mL) | 12.5 (≈ 7.41 µg/mL) | 0.16 (≈ 0.0948 µg/mL) | 100 (≈ 59.2 µg/mL) | 0.4 | 0.4 | 0.2 | 0.2 | 1 | 0.12 | 0.1 | 0.31 | –
3 | O=[N+]([O-])OCCN1CCN(c2ccc(OC[C@H]3CO[C@](Cn4ccnc4)(c4ccc(Cl)cc4Cl)O3)cc2)CC1 | 1000 (≈ 578 µg/mL) | 250 (≈ 145 µg/mL) | 12.5 (≈ 7.23 µg/mL) | 6.25 (≈ 3.62 µg/mL) | 62.5 (≈ 36.2 µg/mL) | 1000 (≈ 578 µg/mL) | 15.6 (≈ 9.02 µg/mL) | 1000 (≈ 578 µg/mL) | 32 | 16 | 4 | 2 | 0.5 | 0.5 | 10 | 7.81 | –
4 | O=[N+]([O-])OCCN1CCN(c2ccccc2)CC1 | > 2000 | > 2000 | > 2000 | > 2000 | > 2000 | > 2000 | > 2000 | > 2000 | – | – | – | – | – | – | – | – | –
5 | [O-]/[N+](=N\O)N1CCN(c2ccccc2)CC1 | > 2000 | > 2000 | > 2000 | > 2000 | > 2000 | > 2000 | > 2000 | > 2000 | – | – | – | – | – | – | – | – | –
6 | Clc1ccc([C@@]2(Cn3ccnc3)OC[C@H](COc3ccc(N4CCNCC4)cc3)O2)c(Cl)c1 | 2000 (≈ 979 µg/mL) | 2000 (≈ 979 µg/mL) | 25 (≈ 12.2 µg/mL) | 50 (≈ 24.5 µg/mL) | 250 (≈ 122 µg/mL) | 2000 (≈ 979 µg/mL) | 25 (≈ 12.2 µg/mL) | 2000 (≈ 979 µg/mL) | 64 | 32 | 32 | 4 | 1 | 4 | 16 | 31.25 | –
7 | COCO/N=[N+](\[O-])N1CCN(c2ccc(OC[C@H]3CO[C@](Cn4ccnc4)(c4ccc(Cl)cc4Cl)O3)cc2)CC1 | 8 (≈ 4.75 µg/mL) | 4 (≈ 2.37 µg/mL) | 25 (≈ 14.8 µg/mL) | 3.13 (≈ 1.86 µg/mL) | 1.56 (≈ 0.926 µg/mL) | 8 (≈ 4.75 µg/mL) | 2 (≈ 1.19 µg/mL) | 250 (≈ 148 µg/mL) | 0.26 | 0.13 | 0.06 | 0.5 | 1 | 0.25 | 1.3 | 0.2 | –
8 | O=C(CO/N=[N+](\[O-])N1CCCC1)N1CCN(c2ccccc2)CC1 | > 2000 | > 2000 | > 2000 | > 2000 | > 2000 | > 2000 | > 2000 | > 2000 | – | – | – | – | – | – | – | – | –
9 | COCO/N=[N+](\[O-])N1CCN(c2ccccc2)CC1 | > 2000 | > 2000 | > 2000 | > 2000 | > 2000 | > 2000 | > 2000 | > 2000 | – | – | – | – | – | – | – | – | –
10 | NCCN(CCN)/[N+]([O-])=N/O | – | – | – | – | – | – | – | – | – | – | – | – | – | – | – | – | 2000 (≈ 12.3 mM)
11 | CC(C)(CO[N+](=O)[O-])C(=O)N1CCN(c2ccc(OC[C@H]3CO[C@](Cn4ccnc4)(c4ccc(Cl)cc4Cl)O3)cc2)CC1 | 3.13 (≈ 1.99 µg/mL) | 1.56 (≈ 0.99 µg/mL) | 6.25 (≈ 3.97 µg/mL) | 3.13 (≈ 1.99 µg/mL) | 8 (≈ 5.08 µg/mL) | 1.56 (≈ 0.99 µg/mL) | 0.6 (≈ 0.381 µg/mL) | 25 (≈ 15.9 µg/mL) | 0.05 | 0.05 | 0.025 | 0.05 | 0.25 | 0.25 | 0.38 | 1 | –
12 | CC(C)(CO[N+](=O)[O-])C(=O)N1CCN(c2ccccc2)CC1 | > 2000 | > 2000 | > 2000 | > 2000 | > 2000 | > 2000 | > 2000 | > 2000 | – | – | – | – | – | – | – | – | –
13 | O=C(CO/N=[N+](\[O-])N1CCCC1)N1CCN(c2ccc(OC[C@H]3CO[C@](Cn4ccnc4)(c4ccc(Cl)cc4Cl)O3)cc2)CC1 | 125 (≈ 82.6 µg/mL) | 62.5 (≈ 41.3 µg/mL) | 25 (≈ 16.5 µg/mL) | 12.5 (≈ 8.26 µg/mL) | 8 (≈ 5.28 µg/mL) | 62.5 (≈ 41.3 µg/mL) | 2 (≈ 1.32 µg/mL) | 1000 (≈ 661 µg/mL) | 2 | 2 | 1 | 2 | 1 | 1 | 1.3 | 1 | –
14 | c1ccc(N2CCNCC2)cc1 [PHENYLPIPERAZINE] | > 2000 | > 2000 | > 2000 | > 2000 | > 2000 | > 2000 | > 2000 | > 2000 | – | – | – | – | – | – | – | – | –
15 | CC(=O)N1CCN(c2ccc(OCC3COC(Cn4ccnc4)(c4ccc(Cl)cc4Cl)O3)cc2)CC1 (stereo unspecified) [KETOCONAZOLE] | 62.5 (≈ 33.2 µg/mL) | 62.5 (≈ 33.2 µg/mL) | 25 (≈ 13.3 µg/mL) | 12.5 (≈ 6.64 µg/mL) | 8 (≈ 4.25 µg/mL) | 31.2 (≈ 16.6 µg/mL) | 1.56 (≈ 0.829 µg/mL) | 500 (≈ 266 µg/mL) | – | – | – | – | – | – | – | – | –
16 | O=C(CO[N+](=O)[O-])N1CCN(c2ccccc2)CC1 | > 2000 | > 2000 | > 2000 | > 2000 | > 2000 | > 2000 | > 2000 | > 2000 | – | – | – | – | – | – | – | – | –
17 | NCCCN(CCCN)N(O)N=O | – | – | – | – | – | – | – | – | – | – | – | – | – | – | – | – | 5000 (≈ 26.1 mM)
18 | CCO/N=[N+](\[O-])N1CCN(c2ccc(OC[C@H]3CO[C@](Cn4ccnc4)(c4ccc(Cl)cc4Cl)O3)cc2)CC1 | 12.5 (≈ 7.22 µg/mL) | 1.56 (≈ 0.901 µg/mL) | 50 (≈ 28.9 µg/mL) | 3.13 (≈ 1.81 µg/mL) | 1.25 (≈ 0.722 µg/mL) | 3.13 (≈ 1.81 µg/mL) | 0.16 (≈ 0.0924 µg/mL) | 50 (≈ 28.9 µg/mL) | 0.1 | 0.2 | 0.025 | 0.1 | 2 | 0.25 | 0.1 | 0.16 | –
